This note sets out measurements from ChEMBL document CHEMBL4393718, “Synthesis, biological evaluation and computational study of novel isoniazid containing 4H-Pyrimido[2,1-b]benzothiazoles derivatives” (2019).

Converted amounts (≈) assume the structure as drawn.

What all share (assay type): functional
The subject of assay [1] is Mycobacterium tuberculosis. Kind of assay: Antitubercular activity against Mycobacterium tuberculosis H37Rv incubated for 42 days by Lowensteine-Jensen method.
The test system of assay [2] is Mycobacterium tuberculosis. Nature of the assay: Antitubercular activity against Mycobacterium tuberculosis H37Rv assessed as reduction in viable colony forming unit at 1000 ug/ml incubated for 42 days by Lowensteine-Jensen method relative to control. A digest of the protocol: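 H37Rv cultured on Lowenstein-Jensen medium with compound or untreated control; colony forming units counted on the L-J medium. Percent inhibition = (Cc − Ct)/Cc × 100, where c is control and t is test.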

In assay [3] the test system is Mycobacterium tuberculosis. Kind of assay: Antitubercular activity against Mycobacterium tuberculosis H37Rv assessed as viable colony forming unit at 1000 ug/ml incubated for 42 days by Lowensteine-Jensen method (reference value: 123 CFU).
The test system of assay [4] is Bacillus cereus. Nature of the assay: Antimicrobial activity against Bacillus cereus MTCC 8558 incubated for 24 hrs by well diffusion method. The procedure, abridged: (§1)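 Well diffusion assay on nutrient agar plates. The read-out is the mean inhibition zone diameter in mm.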
Assay [5] deals with Klebsiella aerogenes. Kind of assay: Antimicrobial activity against Enterobacter aerogenes MTCC 8558 incubated for 24 hrs by well diffusion method. A digest of the protocol:
as §1
(In general: A growth-free zone around the sample is the usual read-out of agar diffusion tests.)

Assay [6] has as its system Micrococcus luteus. Nature of the assay: Activity index, ratio of IZ for test compound to IZ for streptomycin for antimicrobial activity against Micrococcus luteus MTCC 11948 incubated for 24 hrs by well diffusion method. The procedure, abridged:
(§2)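 Well diffusion on nutrient agar plates. The activity index is the mean inhibition zone of the derivative divided by the inhibition zone of the standard antibiotic.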

For assay [7], the system named is Escherichia coli. Kind of assay: Antimicrobial activity against Escherichia coli MTCC 1610 incubated for 24 hrs by well diffusion method. The procedure, abridged: as §1
The subject of assay [8] is Escherichia coli. Nature of the assay: Activity index, ratio of IZ for test compound to IZ for streptomycin for antimicrobial activity against Escherichia coli MTCC 1610 incubated for 24 hrs by well diffusion method. A digest of the protocol:
as §2

Assay [9] relates to Klebsiella aerogenes. Kind of assay: Activity index, ratio of IZ for test compound to IZ for streptomycin for antimicrobial activity against Enterobacter aerogenes MTCC 8558 incubated for 24 hrs by well diffusion method. The procedure, abridged: as §2
For assay [10], the system named is Micrococcus luteus. Nature of the assay: Antimicrobial activity against Micrococcus luteus MTCC 11948 incubated for 24 hrs by well diffusion method. A digest of the protocol: as §1
The test system of assay [11] is Bacillus cereus. Nature of the assay: Activity index, ratio of IZ for test compound to IZ for streptomycin for antimicrobial activity against Bacillus cereus MTCC 8558 incubated for 24 hrs by well diffusion method. A digest of the protocol:
as §2

For the compound `NNC(=O)c1ccncc1` [ISONIAZID], the MIC (in general, the lowest concentration that inhibits growth of the organism) in [1] came out at 0.2 µg/mL (≈ 1.46 µM). The inhibition (usually how much of the control response was suppressed) at 1000 µg/mL in assay [2] turned out to be 99.2%. Further, in assay [3], the Activity was found to be 1 CFU.
Take `CC1=C(C(=O)NNC(=O)c2ccncc2)C(c2ccccn2)N2C(=N1)Sc1cc(Br)ccc12` (stereo unspecified): the “inhibition zone (IZ)” value in assay [4] was found to be 18 mm; in assay [5] it was 20 mm; in assay [7], 19 mm; in [10], 15 mm. In addition, in assay [1], it took 62.5 µg/mL (≈ 120 µM) to inhibit growth (MIC). For the same compound, the inhibition at 1000 µg/mL in assay [2] was 73.2%. The Activity_index in assay [6] turned out to be 0.625; in assay [8], 0.792; in assay [9] it was 0.833; in assay [11], 0.75. The Activity in assay [3] is listed as 33 CFU.
With `CC1=C(C(=O)NNC(=O)c2ccncc2)C(c2ccccn2)N2C(=N1)Sc1cc(C)ccc12` (stereo unspecified), the “inhibition zone (IZ)” value amounted to 19 mm in [4], 15 mm in assay [5], 21 mm in assay [7] and 19 mm in [10]. Also, the MIC in assay [1] worked out at 500 µg/mL (≈ 1100 µM). The inhibition at 1000 µg/mL in assay [2] was determined as 54.5%. In addition, the Activity_index in assay [6] amounted to 0.792; in assay [8], 0.875; in assay [9], 0.625; in assay [11] it was 0.792. Besides, in assay [3], the Activity is recorded as 56 CFU.
On to `CC1=C(C(=O)NNC(=O)c2ccncc2)C(c2ccccn2)N2C(=N1)Sc1ccccc12` (stereo unspecified), for which the “inhibition zone (IZ)” value stood at 22 mm in [4], 19 mm in assay [5], 13 mm in assay [7] and 20 mm in [10]. The compound further yielded an MIC in assay [1] of 125 µg/mL (≈ 282 µM). Besides, in assay [2], the inhibition at 1000 µg/mL is 69.9%. Further, the Activity_index was determined as 0.833 in assay [6], 0.542 in assay [8], 0.792 in assay [9] and 0.917 in assay [11]. Moreover, the Activity in assay [3] was found to be 37 CFU.
Regarding `CC1=C(C(=O)NNC(=O)c2ccncc2)C(c2ccccn2)N2C(=N1)Sc1cc(C)c(C)cc12` (stereo unspecified), the “inhibition zone (IZ)” value was 19 mm in assay [4], 19 mm in assay [5], 15 mm in [7] and 19 mm in assay [10]. This compound also returned an MIC in [1] of 12.5 µg/mL (≈ 26.6 µM). Moreover, the inhibition at 1000 µg/mL in assay [2] came out at 82.1%. The Activity_index stood at 0.792 in [6], 0.625 in assay [8], 0.792 in [9] and 0.792 in assay [11]. For the same compound, the Activity in assay [3] is on record as 22 CFU.
Take `CC1=C(C(=O)NNC(=O)c2ccncc2)C(c2ccccn2)N2C(=N1)Sc1cc(Cl)ccc12` (stereo unspecified): the “inhibition zone (IZ)” value in assay [4] was determined as 17 mm; in [5], 16 mm; in assay [7], 18 mm; in assay [10] it was 16 mm. 125 µg/mL (≈ 262 µM) was the least that counted as inhibitory in assay [1] (MIC). Besides, the inhibition at 1000 µg/mL in assay [2] is 71.5%. Moreover, the Activity_index is 0.667 in assay [6], 0.75 in [8], 0.667 in [9] and 0.708 in assay [11]. In assay [3], the Activity was 35 CFU.
For the compound `CC1=C(C(=O)NNC(=O)c2ccncc2)C(c2ccccn2)N2C(=N1)Sc1cccc(C)c12` (stereo unspecified), the “inhibition zone (IZ)” value turned out to be 23 mm in [4], 23 mm in assay [5], 17 mm in assay [7] and 23 mm in [10]. In addition, inhibition of growth in [1] (MIC) required 1000 µg/mL (≈ 2190 µM). Further, the inhibition at 1000 µg/mL in assay [2] amounted to 47.1%. The Activity_index is 0.958 in assay [6], 0.708 in assay [8], 0.958 in assay [9] and 0.958 in [11]. Also, in assay [3], the Activity came out at 65 CFU.
`COc1ccc2c(c1)SC1=NC(C)=C(C(=O)NNC(=O)c3ccncc3)C(c3ccccn3)N12` (stereo unspecified): the “inhibition zone (IZ)” value amounted to 15 mm in assay [4], 22 mm in [5], 15 mm in [7] and 22 mm in [10]. In assay [1], this compound returned an MIC of 500 µg/mL (≈ 1060 µM). The inhibition at 1000 µg/mL in [2] was 49.6%. In addition, the Activity_index is on record as 0.917 in assay [6], 0.625 in assay [8], 0.917 in [9] and 0.625 in assay [11]. Moreover, the Activity in [3] came out at 62 CFU.
Regarding `CC1=C(C(=O)NNC(=O)c2ccncc2)C(c2ccccn2)N2C(=N1)Sc1cc(OC(F)(F)F)ccc12` (stereo unspecified), the “inhibition zone (IZ)” value stood at 19 mm in assay [4], 22 mm in [5], 19 mm in [7] and 18 mm in assay [10]. The same compound registered an MIC in [1] of 6.25 µg/mL (≈ 11.9 µM). Also, the inhibition at 1000 µg/mL in [2] is 79.7%. Further, the Activity_index in assay [6] is 0.75; in [8], 0.792; in assay [9], 0.917; in assay [11] it was 0.792. Moreover, the Activity in assay [3] is recorded as 25 CFU.
Consider `CC1=C(C(=O)NNC(=O)c2ccncc2)C(c2ccccn2)N2C(=N1)Sc1cccc(Cl)c12` (stereo unspecified), for which the “inhibition zone (IZ)” value amounted to 16 mm in assay [4], 18 mm in [5], 22 mm in assay [7] and 17 mm in [10]. In assay [1], the MIC came out at 50 µg/mL (≈ 105 µM). The inhibition at 1000 µg/mL in assay [2] turned out to be 81.3%. Moreover, the Activity_index in [6] came to 0.708; in assay [8], 0.917; in [9] it was 0.75; in [11] it was 0.667. For the same compound, in assay [3], the Activity amounted to 23 CFU.
Take `COc1cccc2c1N1C(=NC(C)=C(C(=O)NNC(=O)c3ccncc3)C1c1ccccn1)S2` (stereo unspecified): the “inhibition zone (IZ)” value in [4] is reported as 26 mm; in assay [5] it was 23 mm; in assay [7], 17 mm; in [10], 17 mm. The compound further showed a minimal inhibitory concentration (MIC) in assay [1] of 125 µg/mL (≈ 265 µM). Besides, the inhibition at 1000 µg/mL in assay [2] is 50.4%. The Activity_index was 0.708 in assay [6], 0.708 in [8], 0.958 in assay [9] and 1.083 in assay [11]. In addition, the Activity in [3] is 61 CFU.
On to `CC1=C(C(=O)NNC(=O)c2ccncc2)C(c2ccccn2)N2C(=N1)Sc1cc(O)ccc12` (stereo unspecified), for which the “inhibition zone (IZ)” value in [4] stood at 24 mm; in assay [5], 20 mm; in [7], 24 mm; in assay [10], 16 mm. Besides, inhibition of growth in assay [1] (MIC) required 100 µg/mL (≈ 218 µM). Moreover, the inhibition at 1000 µg/mL in assay [2] worked out at 68.3%. Moreover, the Activity_index in assay [6] turned out to be 0.667; in [8] it was 1; in assay [9], 0.833; in assay [11], 1. Also, the Activity in [3] stood at 39 CFU.
Turning to `CC1=C(C(=O)NNC(=O)c2ccncc2)C(c2ccccn2)N2C(=N1)Sc1cc(F)ccc12` (stereo unspecified), the “inhibition zone (IZ)” value in assay [4] is reported as 12 mm; in assay [5], 19 mm; in assay [7], 24 mm; in [10], 19 mm. Further, 25 µg/mL (≈ 54.3 µM) was the least that counted as inhibitory in assay [1] (MIC). Further, in assay [2], the inhibition at 1000 µg/mL came out at 80.5%. Also, the Activity_index in [6] worked out at 0.792; in assay [8] it was 1; in assay [9] it was 0.792; in assay [11], 0.5. Further, in assay [3], the Activity is 24 CFU.
Take `CCOc1ccc2c(c1)SC1=NC(C)=C(C(=O)NNC(=O)c3ccncc3)C(c3ccccn3)N12` (stereo unspecified): the “inhibition zone (IZ)” value in [4] was determined as 18 mm; in assay [5], 25 mm; in assay [7], 13 mm; in assay [10], 23 mm. Also, the MIC in [1] came to 62.5 µg/mL (≈ 128 µM). Moreover, the inhibition at 1000 µg/mL in assay [2] was 63.4%. The Activity_index in assay [6] was 0.958; in assay [8] it was 0.542; in assay [9] it was 1.042; in assay [11], 0.75. For the same compound, in assay [3], the Activity amounted to 45 CFU.
As to `CN[C@@H]1[C@H](O[C@H]2[C@H](O[C@H]3[C@H](O)[C@@H](O)[C@H](N=C(N)N)[C@@H](O)[C@@H]3N=C(N)N)O[C@@H](C)[C@]2(O)C=O)O[C@@H](CO)[C@H](O)[C@H]1O` [STREPTOMYCIN], the “inhibition zone (IZ)” value in [4], in assay [5], in assay [7] and in assay [10] was 24 mm in each case.
Take `CC1=C(C(=O)NNC(=O)c2ccncc2)C(c2ccccn2)N2C(=N1)Sc1cc([N+](=O)[O-])ccc12` (stereo unspecified): the “inhibition zone (IZ)” value was 24 mm in [4], 17 mm in assay [5], 16 mm in assay [7] and 14 mm in assay [10]. In assay [1], the MIC came out at 250 µg/mL (≈ 513 µM). In addition, in assay [2], the inhibition at 1000 µg/mL was 56.9%. In addition, the Activity_index in [6] worked out at 0.583; in assay [8] it was 0.667; in assay [9] it was 0.708; in assay [11] it was 1. Further, the Activity in assay [3] is 53 CFU.
